The source made the active and inactive calls. The calls are words filed in the database; no cut-off is given here.
Assays:
[1] = Cell cycle arrest in human SH-SY5Y cells assessed as subG1 phase accumulation at 1 uM after 24 hrs by propidium iodide staining based flow cytometry relative to DMSO control; assay type: functional
[2] = tested on: A549; assay: Induction of apoptosis in human A549 cells assessed as live cells at 5 uM after 72 hrs by Annexin-V FITC/propidium iodide staining based flow cytometry (reference value: 91.9%); assay type: functional
[3] = Cell cycle arrest in human SH-SY5Y cells assessed as S phase accumulation at 1 uM after 24 hrs by propidium iodide staining based flow cytometry (reference value: 14.3 +/- 1.52%); assay type: functional
[4] = Cell cycle arrest in human NB1 hTERT cells assessed as G2/M phase accumulation at 1 uM after 48 hrs by propidium iodide staining based flow cytometry (reference value: 27.2%); assay type: functional
[5] = Antiproliferative activity against human NB1 hTERT cells after 72 hrs by XTT assay; assay type: functional, cell-based
Summary of the method: (§1)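 Cells plated at 1500–2000 per well by doubling time, treated after 24 h with a concentration series in six triplicate wells, and incubated 72 h without a medium change. XTT reagent was then added for 4 h at 37 °C and absorbance read at 490 nm. IC50 is the concentration halving absorbance versus untreated cells. Experiments run in triplicate.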

[6] = tested on: SH-SY5Y; assay: Disruption of beta-tubulin network in human SH-SY5Y cells assessed as apoptotic nuclei at 1 uM after 24 hrs by DAPI staining based immunofluorescence microscopic analysis; assay type: cell-based
Summary of the method: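 Cells seeded on glass coverslips (1 x 10^5/well), treated 24 h, fixed in 4% paraformaldehyde 15 min, permeabilized with 0.5% Triton X-100, blocked in 5% BSA/PBS, stained overnight at 4 °C with anti-β-tubulin (1:200) then fluorescent secondary antibody; nuclei counterstained with DAPI; microtubule organization and nuclear morphology examined by fluorescence microscopy.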

[7] = Cell cycle arrest in human RD cells assessed as subG1 phase accumulation at 1 uM after 24 hrs by propidium iodide staining based flow cytometry relative to DMSO control; assay type: functional
[8] = Induction of apoptosis in human NB1 hTERT cells assessed as early apoptotic cells at 5 uM after 72 hrs by Annexin-V FITC/propidium iodide staining based flow cytometry (reference value: 0.6%); assay type: functional
[9] = tested on: HeLa; assay: Disruption of beta-tubulin network in human HeLa cells assessed as induction of abnormal cell division at 1 uM after 24 hrs by DAPI staining based immunofluorescence microscopic analysis
[10] = tested on: MCF7; assay: Antiproliferative activity against human MCF7 cells at 0.5 uM after 72 hrs in presence of MRP1 inhibitor reversan by XTT assay relative to control; assay type: functional, cell-based
Summary of the method: (§2)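 Mcf7 cells treated after 24 h for 72 h at 37 °C, 5% CO2 with test compound at 0.5 μM alone or combined with harmine (1, 3, 5 μM) or reversan (5, 15, 25 μM). XTT was added for 4 h at 37 °C, absorbance read at 490 nm, and viability compared with control.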

[11] = Cell cycle arrest in human NB1 hTERT cells assessed as sub G1 phase accumulation at 1 uM after 48 hrs by propidium iodide staining based flow cytometry relative to control; assay type: functional
[12] = Cell cycle arrest in human MCF7 cells assessed as S phase accumulation at 1 uM after 144 hrs by propidium iodide staining based flow cytometry (reference value: 17.8%); assay type: functional
[13] = Antiproliferative activity against human MCF7 cells at 0.5 uM after 72 hrs in presence of 5 uM BCRP inhibitor harmine by XTT assay relative to control; assay type: functional; summary of the method: as §2
[14] = Induction of apoptosis in human NB-1 cells assessed as live cells at 5 uM after 72 hrs by Annexin-V FITC/propidium iodide staining based flow cytometry (reference value: 93.3%); assay type: cell-based, NB1; settings: read-out: Activity
[15] = Cell cycle arrest in human NB-1 cells assessed as S phase accumulation at 1 uM after 24 hrs by propidium iodide staining based flow cytometry (reference value: 3.8%); settings: nb1, 24 h
[16] = Cell cycle arrest in human NCI-H1299 cells assessed as sub G1 phase accumulation at 1 uM after 48 hrs by propidium iodide staining based flow cytometry relative to control; assay type: functional
[17] = Antiproliferative activity against human NB-1 cells after 72 hrs by XTT assay; assay type: cell-based; settings: NB1, 72 h; summary of the method: as §1
[18] = Cell cycle arrest in human A549 cells assessed as G2/M phase accumulation at 1 uM after 24 hrs by propidium iodide staining based flow cytometry (reference value: 27 +/- 1.32%); assay type: functional
[19] = Antiproliferative activity against human MCF7 cells after 72 hrs by XTT assay; assay type: functional, cell-based; settings: MCF7, 72 h; summary of the method: as §1
[20] = Cell cycle arrest in human SH-SY5Y cells assessed as G2/M phase accumulation at 1 uM after 24 hrs by propidium iodide staining based flow cytometry (reference value: 26.2 +/- 1.27%); assay type: functional
[21] = Cell cycle arrest in human SK-N-AS cells assessed as S phase accumulation at 1 uM after 24 hrs by propidium iodide staining based flow cytometry (reference value: 21.3 +/- 1.14%); assay type: functional
[22] = Induction of apoptosis in human NB1 hTERT cells assessed as necrotic cells at 5 uM after 72 hrs by Annexin-V FITC/propidium iodide staining based flow cytometry (reference value: 1.6%); assay type: functional
[23] = Cell cycle arrest in human T98G cells assessed as subG1 phase accumulation at 1 uM after 24 hrs by propidium iodide staining based flow cytometry relative to DMSO control; assay type: functional
[24] = tested on: A549; assay: Increase in p53 expression in human A549 cells at 1 uM after 24 hrs by immunoblot method relative to control; assay type: functional
Summary of the method: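 After 24 h treatment at 1 μM, cells lysed in Tris pH 8/NaCl/glycerol/NP-40/EDTA buffer with protease inhibitors. Equal lysate amounts run on 10% SDS gels, blotted to nitrocellulose, probed for p53 with GAPDH as loading control, detected by enhanced chemiluminescence. Bands quantified by densitometry against GAPDH and compared with untreated cells; three independent experiments.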

[25] = tested on: A549; assay: Induction of apoptosis in human A549 cells assessed as early apoptotic cells at 5 uM after 72 hrs by Annexin-V FITC/propidium iodide staining based flow cytometry (reference value: 1.3%); assay type: functional
[26] = Antiproliferative activity against human PC3 cells after 72 hrs by XTT assay; assay type: functional, cell-based; settings: PC-3, 72 h; summary of the method: as §1
[27] = Cell cycle arrest in human A549 cells assessed as G1 phase accumulation at 1 uM after 24 hrs by propidium iodide staining based flow cytometry (reference value: 65.4 +/- 1.84%); assay type: functional
[28] = Cell cycle arrest in human LAN1 cells assessed as G1 phase accumulation at 1 uM after 24 hrs by propidium iodide staining based flow cytometry (reference value: 60.3 +/- 1.82%); assay type: functional
[29] = Induction of apoptosis in human NB-1 cells assessed as necrotic cells at 5 uM after 72 hrs by Annexin-V FITC/propidium iodide staining based flow cytometry (reference value: 0.2%); assay type: cell-based; settings: nb1, 72 h
[30] = Cell cycle arrest in human NB1 hTERT cells assessed as S phase accumulation at 1 uM after 48 hrs by propidium iodide staining based flow cytometry (reference value: 10.3%); assay type: functional
[31] = tested on: A549; assay: Induction of apoptosis in human A549 cells assessed as necrotic cells at 5 uM after 72 hrs by Annexin-V FITC/propidium iodide staining based flow cytometry (reference value: 1.6%); assay type: functional

With `Cc1[nH]c2c(c1-c1nnc(-c3ccccc3)o1)Cc1ccccc1-2` the Activity [1] was 15.7%, the Activity [2] was 42.7% and the Activity [3] was 15.6%. The Activity [4] was 23.1%, the IC50 [5] was 130 nM and the Activity [6] was “Active”. The Activity [7] was 6.1%, the Activity [8] was 3.8% and the Activity [9] was “Active”. The Activity [10] was “Active”, the Activity [11] was 24.9% and the Activity [12] was 5.6%. It also gave an Activity [13] of 40%, a viability at 72 h, 5 µM [14] of 86.6% and an Activity [15] of 3.2%. For the same compound, the Activity [16] was 13.4%, the IC50 [17] was 1300 nM and the Activity [18] was 65.3%. It also gave an IC50 [19] of 1700 nM, an Activity [20] of 43.9% and an Activity [21] of 9.9%. The Activity [22] was 2.1%, the Activity [23] was 16.8% and the “fold change (FC)” value [24] was 2 - 3. The Activity [25] was 11%, the IC50 [26] was 670 nM and the Activity [27] was 11.4%. The Activity [28] was 11.8%, the Activity [29] was 0.8% and the Activity [30] was 10.9%. It also gave an Activity [31] of 4.6%.

Source: ChEMBL document CHEMBL3877293, “Synthesis and Antineoplastic Evaluation of Novel Unsymmetrical 1,3,4-Oxadiazoles” (J Med Chem, 2016)
